Screening data as filed in PubChem BioAssay.
Rows were chosen to be rich in hits. Some 6.4% of all compounds tested hit in one or more screens of this group.
Ecoli WT expand: blocks growth of wild type E. coli BW25113; 0.15% of 98,000 active; OD600 absorbance; growth inhibition, % at 100 µM;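 active = growth inhibition above about 50% at one test dose, limit read from the data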;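 also: growth measured after 20 h incubation at 37 °C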
tolC growth inh: E. coli tolC mutant growth inhibition; E. coli BW25113 tolC mutant growth, OD615; growth inhibition, % at 10 µM (by protocol); 2.2% of 65,000 active; AID 573;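 active = growth inhibition at or above a cutoff equal to the mean over every tested compound plus 3 SD, cut at about 60% in these data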;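 also: growth measured after 20 h incubation at 37 °C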
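Test system: E. coli BW25113 ΔtolC::kan bacteria | Medium: Kanamycin-containing LB broth (50 µg/mL) | Dosing: One dose of 10 µM final | Times: 20 h incubation with compound, 37 °C | Detection: Optical density read at 615 nm | Read-out basis: Percent growth inhibition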
H69AR inhibit: growth inhibitors of human H69AR lung tumor cells. AID 598. viability, % at 10 µM. 6% of 85,000 active. H69AR lung tumor viability, ATP luminescence, 72 h; stronger effect = lower value;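 active = viability at or below 40%; inactive = viability above 40%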;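 also: multidrug resistant small cell line overexpressing MRP-1 efflux transporter; 100% = mean luminescence of untreated control wells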
HUVEC inhibit: blocks proliferation of human endothelial cells. HUVEC proliferation, CellTiter-Glo luminescence, 72 h; stronger effect = lower value. 1.1% of 86,000 active. AID 648. viability, % at 10 µM (by protocol);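 active = viability at or below 30%; inactive = viability above 30%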;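 also: 100% = median luminescence of DMSO-only cell control wells on each plate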
Jurkat tox 60K: cytotoxic compounds reducing Jurkat cell viability; Jurkat E6.1 viability, ATP luminescence, 48 h; inhibition, % at 4 µM; 1.2% of 56,000 active; AID 463;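 active = inhibition above the mean inhibition of all tested compounds plus 3 SD, cut at about 28% in these data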
Fibroblast inh: blocks proliferation of human lung fibroblasts. LL 47 human lung fibroblast viability, ATP luminescence; stronger effect = lower value. viability, % at 10 µM. 1.1% of 85,000 active. AID 719;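 active = viability at or below 50% in the single dose screen; inactive = viability above 50%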;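 also: compound exposure lasted 72 h before the ATP readout; 100% = median luminescence of untreated cell-only wells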
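Test system: LL 47 human lung fibroblasts / Incubation: 72 h compound exposure at 37 °C after overnight plating / Technique: luminescent ATP detection, CellTiter-Glo / Compound dosing: 0.1% DMSO in all compound wells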
Starred values were filed as active, the others as inactive; nt = no result shown.

SMILES | Ecoli WT expand | tolC growth inh | H69AR inhibit | HUVEC inhibit | Jurkat tox 60K | Fibroblast inh
O=C(NCCc1c[nH]c2ccccc12)c1ccc(S(=O)(=O)NCc2ccco2)cc1 | 6 | -3 | 39* | 70 | nt | 96
CC(=O)CSc1nnc(Cc2ccc3c(c2)OCO3)o1 | nt | nt | 103 | 93 | nt | 96
Cn1c(=O)n(C)c2cc(NC(=O)CSc3nnc(-c4ccccc4O)n3-c3ccccc3)ccc21 | -5 | 4 | 33* | 75 | -2 | 90
Cc1ccc2cc(C(c3nnnn3CC3CCCO3)N3CCc4ccccc4C3)c(=O)[nH]c2c1 (configuration not stated) | 12 | 14 | 71 | 84 | -2 | 97
COc1c(OC(C)=O)ccc(/C=C/c2ccc3ccccc3n2)c1[N+](=O)[O-] | -16 | nt | nt | nt | nt | nt
O=C(N/N=C\c1ccccc1)c1sccc1-n1cccc1 | 0 | nt | nt | nt | nt | nt
CC(=O)c1cn(CC(=O)Nc2ccccc2)c2ccccc12 | 8 | 24 | 103 | 105 | 37* | 92
CCc1nc(SCC(=O)Nc2nccs2)c2oc3ccccc3c2n1 | -2 | 11 | 13* | 69 | 14 | 76
Cc1cccc(CSc2nnc(-c3cccs3)n2Cc2ccco2)c1 | -12 | nt | 90 | 92 | nt | 102
COc1ccc(C2C(=O)N(CCc3ccccc3)CC(=O)N2C2CCCC2)cc1 (configuration not stated) | 10 | -6 | 35* | 89 | nt | 87
O=C(Cn1c(=O)n(-c2ccccc2)c(=O)n1CC(=O)N1CCCCC1)N1CCCCC1 | -1 | -10 | 96 | 106 | 0 | 100
CCCOC(=O)c1ccc(Oc2cn[nH]c2-c2ccc(OCC)cc2O)cc1 | 11 | 70* | 2.7* | 9.5* | 12 | 96
O=C(Nc1ccc2nc(-c3cccnc3)[nH]c2c1)c1ccccc1F | 5 | nt | 34* | 94 | nt | 109
COC(=O)c1cc(N2C(=O)C3C(C2=O)C2(C)C=CC3(C)O2)ccc1Cl (configuration not stated) | -2 | -6 | 0.7* | 61 | 10 | 58
Cc1c(C(=O)Nc2ccc3oc(-c4cccnc4)nc3c2)oc2ccccc12 | 5 | -14 | 3.4* | 37 | 3 | 15*
Cc1ccc2c(c1)NC(=O)C(CC(=O)NCCCN1CCCCC1)O2 (configuration not stated) | 8 | -13 | 89 | 91 | -10 | 101
Cc1cccc(Cn2c(C(C)(C)C)cc3cccnc32)c1 | -1 | nt | nt | nt | nt | nt
CCOC(=O)c1cnc(SCc2nc(N)nc(Nc3ccc(C)cc3)n2)nc1N | 5 | 30 | 35* | 97 | 7 | 76
CN(C)c1nc(OCCNC(=O)COc2ccccc2Cl)nc(N(C)C)n1 | nt | nt | 86 | 96 | nt | 93
Nc1nc(SCC(=O)NCCC(c2ccccc2)c2ccccc2)n[nH]1 | 4 | nt | 92 | 94 | nt | 109
NC(=O)c1cc(Br)cc2c3c([nH]c12)CCCC3 | -4 | 56 | 18* | 42 | 9 | 87
O=c1cc(N2CCC(Cc3ccccc3)CC2)[nH]c(=O)n1C1CCCCC1 | -10 | -25 | 27* | 72 | -3 | 87
CCCCn1c(CN2CCN(c3cccc(Cl)c3)CC2)nc2c1c(=O)n(C)c(=O)n2C | 8 | 31 | 72 | 80 | 3 | 105
COc1ccc(-c2c(C)nn3c(N4CCN(Cc5ccccc5)CC4)cc(C)nc23)cc1OC | 3 | 11 | 17* | 66 | 6 | 82
COc1cccc(CNc2ccc(N3CCC(C)CC3)cc2)c1OC | nt | nt | 14* | 93 | nt | 99
Cc1cccc(NC(=O)CSc2ncnc3c2oc2ccccc23)c1 | -11 | 37 | 30* | 76 | -12 | 89
Cc1cc(C)nc(N2CCN(c3ncnc4c3cnn4Cc3ccc(Cl)cc3Cl)CC2)n1 | nt | -10 | 32* | 63 | 4 | nt
Cc1cccc(N2CCN(C(=O)c3ccncc3)CC2C)c1 (configuration not stated) | -3 | -12 | 29* | 84 | 5 | 101
O=c1[nH]c2ccsc2c(=O)n1-c1ccc(F)c(Cl)c1 | 25 | 0 | 93 | 99 | nt | 97
COc1cccc(C(=O)Nc2ccc(NC(C)=O)cc2)c1 | -2 | nt | nt | nt | nt | nt
